ChEMBL document CHEMBL4190344, “Synthesis of substituted phenanthrene-9-benzimidazole conjugates: Cytotoxicity evaluation and apoptosis inducing studies” (Eur J Med Chem, 2017)
pIC50: −log10 of the molar value. Activity calls are given as the source filed them. The calls are words filed in the database; no cut-off is given here.

Experiments:
BT-549 = assay: Cytotoxicity in human BT549 cells incubated for 48 hrs by MTT assay; type: functional, cell-based; details: BT-549, 48 h
How it was run: (§1)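 Cells (1 × 10^4/well) were seeded in medium with 10% FBS and left 24 h at 37 °C. Compound diluted in medium was then added, alongside a vehicle control, for 48 h. MTT (5 mg/mL stock) was added for 4 h, formazan dissolved in DMSO and absorbance read at 570 nm. IC50 taken as the concentration giving 50% inhibition.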

MDA-MB-453 = assay: Cytotoxicity in human MDA-MB-453 cells incubated for 48 hrs by MTT assay; type: functional, cell-based; details: MDA-MB-453, 48 h; how it was run: as §1
HCT-116 = assay: Cytotoxicity in human HCT116 cells incubated for 48 hrs by MTT assay; type: functional, cell-based; details: HCT-116, 48 h
How it was run: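 Cells (1 × 10^4/well) were seeded in medium with 10% FBS and left 24 h at 37 °C. Compound diluted in medium was then added, alongside a vehicle control, for 48 h. MTT (5 mg/mL stock) was added for 4 h, formazan dissolved in DMSO and absorbance read at 570 nm.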

PC-3 = assay: Cytotoxicity in human PC3 cells incubated for 48 hrs by MTT assay; type: functional, cell-based; details: PC-3, 48 h; how it was run: as §1
DU-145 = assay: Cytotoxicity in human DU145 cells incubated for 48 hrs by MTT assay; type: functional, cell-based; details: DU-145, 48 h; how it was run: as §1
HCT-15 = assay: Cytotoxicity in human HCT15 cells incubated for 48 hrs by MTT assay; type: functional, cell-based; details: HCT-15, 48 h; how it was run: as §1
Calf thymus DNA = assay: Binding affinity to calf thymus DNA assessed as increase in relative viscosity of DNA-compound complex at 5 uM by viscometry; type: nucleic-acid assay; details: Bos taurus
How it was run: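 Viscosity titration of test compound (5 µM) into CT-DNA (50 µM) in 100 mM Tris-HCl pH 7.0. Rolling-ball viscometer, ball fall time read at angles of 20° to 70°, Peltier-held temperature, viscosity calculated at 25 °C.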

SMILES | pIC50 (BT-549) | pIC50 (MDA-MB-453) | pIC50 (HCT-116) | pIC50 (PC-3) | pIC50 (DU-145) | pIC50 (HCT-15) | Activity (Calf thymus DNA)
COc1cc2cc(-c3nc4cc(C)cc(C)c4[nH]3)c3cc(OC)c(OC)cc3c2cc1OC | 5.15 | < 4.70 | < 4.70 | 4.74 | < 4.70 | < 4.70 | –
COc1cc2cc(-c3nc4ccc(C(=O)O)cc4[nH]3)c3cc(OC)c(OC)cc3c2cc1OC | < 4.70 | 4.97 | 5.00 | 4.99 | 4.90 | 5.08 | –
COc1cccc2c1C(=O)c1c(O)c3c(c(O)c1C2=O)C[C@@](O)(C(=O)CO)C[C@@H]3O[C@H]1C[C@H](N)[C@H](O)[C@H](C)O1 [DOXORUBICIN] | – | – | – | – | 5.72 | – | Active
COC(=O)Nc1nc2cc(C(=O)c3cccs3)ccc2[nH]1 [NOCODAZOLE] | – | 6.04 | 5.97 | 5.74 | 5.94 | – | –
COc1cc2cc(-c3nc4ccc(F)cc4[nH]3)c3cc(OC)c(OC)cc3c2cc1OC | 4.97 | < 4.70 | < 4.70 | 4.84 | < 4.70 | 5.03 | –
CN1CCN(c2ccc3[nH]c(-c4ccc5[nH]c(-c6ccc(O)cc6)nc5c4)nc3c2)CC1 | – | – | – | – | – | – | inactive
COc1cc2cc(-c3nc4ccc(Br)cc4[nH]3)c3cc(OC)c(OC)cc3c2cc1OC | < 4.70 | 4.82 | < 4.70 | 4.80 | < 4.70 | < 4.70 | –
COc1cc2cc(-c3nc4ccc(Cl)cc4[nH]3)c3cc(OC)c(OC)cc3c2cc1OC | < 4.70 | 5.03 | < 4.70 | 4.72 | < 4.70 | < 4.70 | –
COc1cc2cc(-c3nc4cc(Cl)ccc4n3Cc3ccccc3)c3cc(OC)c(OC)cc3c2cc1OC | < 4.70 | 4.76 | < 4.70 | 4.94 | < 4.70 | 4.99 | –
COC(=O)c1ccc2nc(-c3cc4cc(OC)c(OC)cc4c4cc(OC)c(OC)cc34)[nH]c2c1 | < 4.70 | < 4.70 | < 4.70 | 4.78 | 4.76 | < 4.70 | –
COc1cc2cc(-c3nc4ncc(Br)cc4[nH]3)c3cc(OC)c(OC)cc3c2cc1OC | < 4.70 | < 4.70 | < 4.70 | < 4.70 | 5.00 | < 4.70 | –
COc1cc2cc(-c3nc4cc(Cl)ccc4n3Cc3cc(C)cc(C)c3)c3cc(OC)c(OC)cc3c2cc1OC | < 4.70 | 4.78 | < 4.70 | 4.89 | < 4.70 | 4.81 | –
O=c1[nH]cc(F)c(=O)[nH]1 [FLUOROURACIL] | – | – | 5.06 | – | 5.66 | – | –
COc1cc2cc(-c3nc4ccc(C)cc4[nH]3)c3cc(OC)c(OC)cc3c2cc1OC | < 4.70 | < 4.70 | < 4.70 | < 4.70 | 5.09 | < 4.70 | –
CC[n+]1c(-c2ccccc2)c2cc(N)ccc2c2ccc(N)cc21 | – | – | – | – | – | – | Active
COc1ccc2cc(-c3nc4ccc(Cl)cc4[nH]3)c3cc(OC)c(OC)cc3c2c1 | 4.85 | < 4.70 | 4.95 | 5.14 | < 4.70 | < 4.70 | Active
COc1ccc2cc(-c3nc4cc(Cl)ccc4n3Cc3ccccc3)c3cc(OC)c(OC)cc3c2c1 | < 4.70 | 5.14 | < 4.70 | < 4.70 | < 4.70 | 4.85 | –
COc1ccc2cc(-c3nc4ncc(Br)cc4[nH]3)c3cc(OC)c(OC)cc3c2c1 | 5.10 | < 4.70 | < 4.70 | 4.95 | < 4.70 | < 4.70 | –
COc1cc2cc(-c3nc4ccccc4[nH]3)c3cc(OC)c(OC)cc3c2cc1OC | < 4.70 | < 4.70 | < 4.70 | 4.89 | 4.72 | < 4.70 | –
COc1ccc2cc(-c3nc4ccccc4[nH]3)c3cc(OC)c(OC)cc3c2c1 | 4.94 | < 4.70 | < 4.70 | < 4.70 | 4.76 | < 4.70 | –
COc1ccc2nc(-c3cc4cc(OC)c(OC)cc4c4cc(OC)c(OC)cc34)[nH]c2c1 | 4.94 | 5.00 | 5.05 | 4.88 | < 4.70 | 4.99 | –
